Shown are actives, neighbours in structure and some others; about 2.9% of the full set was active somewhere.
NRP1-CendR mod: NRP-1/CendR interaction modulation; FAM-RPARPAR peptide binding to NRP-1, fluorescence polarization; O14786; inhibition, % at 25 µM; AID 602438; 360,000 compounds, 0.85% hits;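 active = inhibition or corrected inhibition above about 18%, plus a signal ratio from 0.5 to 1.5, limit read from the data, passing the limit was not always enough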
ADAM10 inh: inhibits human ADAM10; AID 720582; inhibition, % at 7 µM; recombinant ADAM10, EDANS/DABCYL FRET peptide cleavage, 3 h; O14672; 370,000 compounds, 0.62% hits;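 active = inhibition above a per-campaign cutoff equal to the mean of compounds falling between control-based bounds plus 3 SD, cut at about 20% in these data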
Arrestin-AP2 inh: blocks beta-arrestin peptide binding to AP2 adaptin | inhibition, % at 10 µM | AID 504490 | 340,000 compounds, 0.31% hits | FITC-arrestin peptide / GST-AP2 beads, flow cytometry; AP2 beta2 appendage carries R879A mutation;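 active = inhibition above a set limit, near 3 SD of compounds lacking own fluorescence, cut at about 54% in these data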
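System: GST-AP2 R879A glutathione beads; medium: PBS, Tween 20 0.05%, BSA 0.1%; reagent: fluorescein-tagged arrestin peptide at 50 nM final; schedule: pre-incubation 12 min, peptide binding 1 h, room temperature; detection: flow cytometry, FL1 (488/535 nm); read-out: inhibition as reduced fluorescein signal on beads, percent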
ADAM17 inh: inhibitors of human ADAM17; inhibition, % at 6.95 µM; recombinant ADAM17, EDANS/DABCYL FRET peptide cleavage; AID 720648; 370,000 compounds, 0.83% hits; P78536;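 active = inhibition above the mean of compounds lying between control limits plus 3 SD, set per campaign, cut at about 8.5% in these data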
FAS TE block: blocks the thioesterase domain of human fatty acid synthase | AID 602261 | 360,000 compounds, 0.67% hits | inhibition, % at 15 µM | P49327 | recombinant FAS-TE, OMFH fluorogenic substrate, fluorescence endpoint;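 active = compounds whose normalised, plate-corrected inhibition of enzyme fluorescence in the single-dose primary screen is 50% or more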
CaV13 FRET inh: Disruptors of the CACNA1D IQ motif to Ca2+-dependent inactivation inhibitor domain association, primary screening, Förster resonance energy transfer in intact living …; HEK cells, CFP/YFP FRET ICDI-IQ, plate reader, 10 min; percent FRET-ratio fall versus neutral wells; inhibition, % at 12.3 µM; 340,000 compounds, 0.098% hits;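 active = mean replicate inhibition of at least 30% and at least 1% of replicates passing that level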
ADAM10 confirm: human ADAM10 inhibition, confirmation. 2,100 compounds, 1% hits. AID 743208. ADAM10 QFRET peptide cleavage, EDANS fluorescence. inhibition, % at 6.95 µM. shares compounds with ADAM10 inh;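 active = inhibition above about 20% chosen separately for each screening run, limit read from the data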
ADAM17 counter: inhibits human ADAM17 in ADAM10 exosite counter-screen; ADAM17 QFRET peptide cleavage, EDANS fluorescence; 2,100 compounds, 0.5% hits; shares compounds with ADAM10 inh; AID 743214; inhibition, % at 6.95 µM;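 active = mean triplicate inhibition above the solvent-only control wells' mean plus 3 SD, cut at about 12% in these data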
Each line names hits and unclear results; the compound was inactive in the other large screens (follow-up assays come after a bar, where shown).

Clc1ccc(CSc2nnc(CNc3cccc(Cl)c3)o2)cc1	ADAM10 inh 19.8 (no result: CaV13 FRET inh) | ADAM10 confirm inactive | ADAM17 counter inactive
COc1cc(CNn2c(C)n[nH]c2=S)cc(Cl)c1OCc1ccccc1	ADAM10 inh 28.1 | ADAM10 confirm inactive | ADAM17 counter inactive
CCC(=Cc1ccccc1OC)c1ccncc1	none
Cc1[nH]c2ccccc2c1N=Nc1ccccc1F	ADAM10 inh 30 | ADAM10 confirm inactive | ADAM17 counter inactive
Cc1ccc(C)c(SCC(=O)Nc2cccc(S(=O)(=O)NC3=NCCCCC3)c2)c1	none
CCCCOc1cccc(C(=O)Nc2ccc(S(=O)(=O)Nc3nnc(CC)s3)cc2)c1	ADAM10 inh 21 | ADAM10 confirm inactive | ADAM17 counter inactive
COc1ccc2c(c1)[C@H]1[C@H](CO2)[C@H](c2ccccc2)[C@]2(C)C(=O)Nc3ccccc3C(=O)N12	none
O=C(NCc1cccs1)O[C@H]1CC[C@@]23CCCN2C(=O)CCC[C@H]3C1	none (no result: NRP1-CendR mod, Arrestin-AP2 inh, FAS TE block, CaV13 FRET inh)
CCCC/C(O)=C1\C(=O)CC(C)(C)CC1=Nc1ccc(OC)cc1	ADAM10 inh 41.5 | ADAM10 confirm inactive | ADAM17 counter inactive
CCOc1ccc(C(=O)NC(=S)Nc2ccc(NC(=O)c3ccco3)cc2)cc1[N+](=O)[O-]	none
COc1ccccc1C(=O)Nc1ccc(C)cc1C(=O)c1ccccc1	ADAM10 inh 21 | ADAM10 confirm inactive | ADAM17 counter inactive
Cc1ccccc1OCCNC(=O)c1ccccc1Sc1ccccc1C#N	none
CCc1cc(C(=O)Cc2ccc(F)cc2)c(O)cc1O	ADAM10 inh 23.2 (no result: CaV13 FRET inh) | ADAM10 confirm inactive | ADAM17 counter inactive
COc1cc(NC(=O)c2cc(-c3ccccc3Cl)on2)cc(OC)c1OC	ADAM10 inh 33.1 | ADAM10 confirm inactive | ADAM17 counter inactive
O=C(OCC#CCSc1nnc(-c2cccc3ccccc23)o1)c1ccccc1F	none (no result: NRP1-CendR mod, Arrestin-AP2 inh, FAS TE block, CaV13 FRET inh)
C[C@@H]1CN([C@@H](C)COC(=O)C(C)(C)C)C(=O)c2cc(NC(=O)Nc3ccccc3)ccc2O[C@@H](C)CCCCO[C@H]1CN(C)S(=O)(=O)c1ccc(F)cc1	ADAM10 inh 25 (no result: NRP1-CendR mod, Arrestin-AP2 inh, FAS TE block, CaV13 FRET inh) | ADAM10 confirm inactive | ADAM17 counter inactive
C[C@@H]1C(c2ccc(F)cc2)=NN(c2ccccc2)[C@H]1C(=O)N1CCOC1=O	none
Cc1cc(OCc2cc(C(=O)N(C)Cc3nonc3C)no2)cc(C)c1Cl	ADAM10 inh 27.7 | ADAM10 confirm inactive | ADAM17 counter inactive
Cc1ccc(-c2c(NC(=O)c3ccccc3)nc3ncccn23)cc1	none (no result: NRP1-CendR mod, Arrestin-AP2 inh, FAS TE block, CaV13 FRET inh)
CCOC(=O)N1CCN(C(=O)C[C@H]2C[C@@]3(C(=O)OC)C(=C[C@H](C(C)C)O[C@@H]3C3CC3)N(CCC3=CCCCC3)C2=O)CC1	none (no result: NRP1-CendR mod, Arrestin-AP2 inh, FAS TE block, CaV13 FRET inh)
CC(O)C1CCC2C3CCC4CC(O)CCC4(C)C3C(=O)CC12C (centres undefined)	none (no result: CaV13 FRET inh)
CCCNC(=O)C1(C)CCCN(Cc2ccccc2N(C)C)C1 (centres undefined)	none (no result: Arrestin-AP2 inh)
CC(=O)c1ccc(NC(=S)NC(C)c2ccc(Cl)cc2Cl)cc1 (centres undefined)	ADAM10 inh 24 | ADAM10 confirm inactive | ADAM17 counter inactive
CC(C)(C)OC(=O)C[C@@H]1C/C=C\C[C@@H](CC(=O)N[C@H](CO)Cc2ccccc2)C(=O)N2CCC[C@@H]2COC1=O	none (no result: Arrestin-AP2 inh)
COc1ccc(/C=N/NC(=O)c2ccn[nH]2)cc1COc1ccc(Cl)cc1Cl	ADAM10 inh 20.6 (no result: CaV13 FRET inh) | ADAM10 confirm inactive | ADAM17 counter inactive
O=C(Nc1nc(-c2cc3ccccc3o2)cs1)c1ccc(S(=O)(=O)N2CCCC2)cc1	none
CCN(Cc1ccccc1)C(=O)C1CCCN(c2ncccn2)C1 (centres undefined)	none (no result: NRP1-CendR mod, Arrestin-AP2 inh, FAS TE block, CaV13 FRET inh)
O=C1N[C@@H](Cc2c[nH]c3ccccc23)COC(=O)[C@H](Cc2ccc(F)cc2)C/C=C\C[C@H]1CC(=O)N(CCO)Cc1ccccc1	ADAM10 inh 22 | ADAM10 confirm inactive | ADAM17 counter inactive
O=C(Cn1c(CO)nc2ccccc21)Nc1ccc2c(c1)OCCCO2	none
CC(C)CC1C(=O)N(Cc2cn(CC3CCCCC3)nn2)CCS(=O)(=O)N1Cc1ccc(-c2cccc(CO)c2)cc1 (centres undefined)	ADAM10 inh 24.6 (no result: Arrestin-AP2 inh) | ADAM10 confirm inactive | ADAM17 counter inactive
C[C@H]1CN([C@@H](C)CO)C(=O)c2cccc(NC(=O)Nc3ccc(C(F)(F)F)cc3)c2O[C@@H]1CN(C)S(=O)(=O)c1ccccc1	ADAM10 inh 40, ADAM17 inh 21 | ADAM10 confirm inactive | ADAM17 counter inactive
COC(=O)c1ccc(NCc2c(O)ccc(O)c2Br)cc1Cl	ADAM10 inh 40.6, ADAM17 inh 17.1 | ADAM10 confirm inactive | ADAM17 counter inactive
O=C(CSc1nnc(-c2c[nH]c3ccccc23)o1)N1CCCCC1	none
Cc1cc(NC(=O)CCC(=O)N(C2CC2)C(C(=O)NC(C)(C)C)c2ccccc2Cl)no1 (centres undefined)	none
O=C1NC(Cc2ccc(O)cc2)c2nc3cc(F)ccc3c(=O)n2-c2cc3ccccc3cc21 (centres undefined)	none (no result: Arrestin-AP2 inh)
COc1cc(OC)c(N(C)S(=O)(=O)c2cccc(C(=O)OCC(=O)c3c[nH]c4ccccc34)c2)cc1Cl	ADAM10 inh 32 | ADAM10 confirm inactive | ADAM17 counter inactive
N#C/C(=N\Nc1ccc([N+](=O)[O-])cc1)C(N)=S	ADAM10 inh 20 | ADAM10 confirm inactive | ADAM17 counter inactive
COC(C(=O)Nc1ccc(S(=O)(=O)Nc2cccc3ccccc23)cc1)c1ccccc1 (centres undefined)	ADAM10 inh 21 | ADAM10 confirm inactive | ADAM17 counter inactive
CCOC(=O)c1cc(=O)[nH]c2ccccc12	none
COC(C(=O)Nc1ccc(S(=O)(=O)Nc2ccc(F)cc2)cc1)c1ccccc1 (centres undefined)	none
C=CCN1C(=O)/C(=C2/Sc3ccc(OC)cc3N2C)SC1=NCc1ccccc1	none
CC(C)(C)c1ccc(C(=O)Nc2cc(Cl)c(Cl)cc2C(=O)O)cc1	ADAM10 inh 20.2 (no result: NRP1-CendR mod, Arrestin-AP2 inh, FAS TE block, CaV13 FRET inh) | ADAM10 confirm inactive | ADAM17 counter inactive

High-throughput results: PubChem, several laboratories
